From ChEMBL document CHEMBL1649392, “Synthesis of substituted 3-amino-N-phenyl-1H-indazole-1-carboxamides endowed with antiproliferative activity” (Eur J Med Chem, 2011)

What was measured:
Format in all cases: functional
[1] = test system: LOX IMVI; test: Antiproliferative activity against human LOXIMVI cells after 48 hrs by sulforhodamine B assay
How it was run: (§1)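 NCI 60-cell-line panel covering nine cancer types (leukemia, non-small cell lung, colon, CNS, melanoma, ovarian, renal, prostate, breast). Compounds were first tested at a single dose, then in a five-dose screen (series starting 0.01, 0.1 …) if they met NCI threshold criteria. Reported per line: GI50 (molar concentration inhibiting 50% net growth), TGI (total growth inhibition) and LC50 (50% net cell death).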

[2] = test system: HL-60(TB); test: Antiproliferative activity against human HL-60(TB) cells after 48 hrs by sulforhodamine B assay; details: HL-60, 48 h
How it was run: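 Tested by the National Cancer Institute in its full tumour cell panel covering nine cancer types, including leukemia. Compounds were first screened at a single dose. Those passing the preset inhibition threshold then went to a 5-dose screen. GI50 is the molar concentration giving 50% inhibition of net cell growth; TGI and LC50 were also derived.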

[3] = test system: IGROV-1; test: Antiproliferative activity against human IGROV1 cells after 48 hrs by sulforhodamine B assay; details: IGROV-1, 48 h; how it was run: as §1
[4] = Antiproliferative activity against human […] cells after 48 hrs by sulforhodamine B assay; how it was run: as §1
[5] = test system: NCI-H460; test: Antiproliferative activity against human NCI-H460 cells after 48 hrs by sulforhodamine B assay; details: NCI-H460, 48 h; how it was run: as §1
[6] = test system: NCI/ADR-RES; test: Antiproliferative activity against human NCI/ADR-RES cells after 48 hrs by sulforhodamine B assay; how it was run: as §1
[7] = test system: UO-31; test: Antiproliferative activity against human UO31 cells after 48 hrs by sulforhodamine B assay; details: UO-31, 48 h
How it was run: (§2)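 NCI 60-cell-line panel screen: single dose 10 µM first, then 5-dose testing (0.01, 0.1, … molar series). For each line, GI50 is the molar concentration giving 50% inhibition of net cell growth, TGI gives total inhibition of net growth, and LC50 gives 50% net cell death. Method follows the NCI DTP protocol.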

[8] = test system: CCRF-CEM; test: Antiproliferative activity against human CCRF-CEM cells after 48 hrs by sulforhodamine B assay; how it was run: as §1
[9] = test system: HOP-62; test: Antiproliferative activity against human HOP62 cells after 48 hrs by sulforhodamine B assay; details: HOP-62, 48 h; how it was run: as §1
[10] = test system: DU-145; test: Antiproliferative activity against human DU145 cells after 48 hrs by sulforhodamine B assay; details: DU-145, 48 h; how it was run: as §1
[11] = test system: MCF7; test: Antiproliferative activity against human MCF7 cells after 48 hrs by sulforhodamine B assay; details: MCF7, 48 h; how it was run: as §1
[12] = test system: BT-549; test: Antiproliferative activity against human BT549 cells after 48 hrs by sulforhodamine B assay; details: BT-549, 48 h; how it was run: as §1
[13] = test system: HCC 2998; test: Antiproliferative activity against human HCC2998 cells after 48 hrs by sulforhodamine B assay; details: HCC 2998, 48 h; how it was run: as §1
[14] = test system: CAKI-1; test: Antiproliferative activity against human Caki1 cells after 48 hrs by sulforhodamine B assay; details: CAKI-1, 48 h; how it was run: as §1
[15] = test system: HCT-116; test: Antiproliferative activity against human HCT116 cells after 48 hrs by sulforhodamine B assay; details: HCT-116, 48 h; how it was run: as §1
[16] = test system: MDA-MB-435; test: Antiproliferative activity against human MDA-MB-435 cells after 48 hrs by sulforhodamine B assay; details: MDA-MB-435, 48 h; how it was run: as §1
[17] = test system: UACC-257; test: Antiproliferative activity against human UACC257 cells after 48 hrs by sulforhodamine B assay; details: UACC-257, 48 h; how it was run: as §2
[18] = test system: RXF 393; test: Antiproliferative activity against human RXF393 cells after 48 hrs by sulforhodamine B assay; details: RXF 393, 48 h; how it was run: as §1
[19] = test system: SN12C; test: Antiproliferative activity against human SN12C cells after 48 hrs by sulforhodamine B assay; how it was run: as §1
[20] = test system: SF-539; test: Antiproliferative activity against human SF539 cells after 48 hrs by sulforhodamine B assay; details: SF-539, 48 h; how it was run: as §1
[21] = test system: HT-29; test: Antiproliferative activity against human HT-29 cells after 48 hrs by sulforhodamine B assay; details: HT-29, 48 h; how it was run: as §1
[22] = test system: OVCAR-5; test: Antiproliferative activity against human OVCAR5 cells after 48 hrs by sulforhodamine B assay; details: OVCAR-5, 48 h; how it was run: as §1
[23] = test system: ACHN; test: Antiproliferative activity against human ACHN cells after 48 hrs by sulforhodamine B assay; how it was run: as §1
[24] = test system: M14; test: Antiproliferative activity against human M14 cells after 48 hrs by sulforhodamine B assay; details: M14, 48 h; how it was run: as §1
[25] = test system: SNB-19; test: Antiproliferative activity against human SNB19 cells after 48 hrs by sulforhodamine B assay; details: SNB-19, 48 h; how it was run: as §1
[26] = test system: TK-10; test: Antiproliferative activity against human TK10 cells after 48 hrs by sulforhodamine B assay; details: TK-10, 48 h; how it was run: as §2
[27] = test system: SK-MEL-5; test: Antiproliferative activity against human SK-MEL-5 cells after 48 hrs by sulforhodamine B assay; details: SK-MEL-5, 48 h; how it was run: as §1
[28] = read-out: LC50 (the source's name)

Nc1ccc2c(c1)c(N)nn2C(=O)Nc1ccc(Cc2ccccc2)cc1
GI50 [1]: 3.38 µM
LC50 (concentration causing 50% net cell death) [1]: 46.7 µM
TGI [1]: 16 µM
GI50 [2]: 3.46 µM
TGI [2]: 17.2 µM
CC50 [2, 28]: 72.2 µM
GI50 [3]: 16.4 µM
TGI [3]: 54.1 µM
CC50 [3, 28]: > 100 µM
GI50 [4]: 5.14 µM
TGI [4]: 35 µM
CC50 [4, 28]: > 100 µM
GI50 [5]: 4.64 µM
TGI [5]: 23.8 µM
CC50 [5, 28]: > 100 µM
GI50 [6]: 17.4 µM
TGI [6]: 75.1 µM
CC50 [6, 28]: > 100 µM
GI50 [7]: 4.72 µM
TGI [7]: 32.6 µM
CC50 [7, 28]: > 100 µM
GI50 [8]: 2.07 µM
LC50 (concentration causing 50% net cell death) [8]: > 100 µM
TGI [8]: 18.8 µM
GI50 [9]: 11.2 µM
LC50 (concentration causing 50% net cell death) [9]: 65.3 µM
TGI [9]: 27 µM
GI50 [10]: 10.9 µM
TGI [10]: 24 µM
CC50 [10, 28]: 52.6 µM
GI50 [11]: 6.92 µM
TGI [11]: 26.5 µM
CC50 [11, 28]: 85.4 µM
GI50 [12]: 14.6 µM
TGI [12]: 33.5 µM
CC50 [12, 28]: 76.7 µM
GI50 [13]: 4.17 µM
TGI [13]: 14.8 µM
CC50 [13, 28]: 40.9 µM
GI50 [14]: 4.3 µM
TGI [14]: 26.8 µM
CC50 [14, 28]: > 100 µM
GI50 [15]: 6.79 µM
LC50 (concentration causing 50% net cell death) [15]: 50 µM
TGI [15]: 20.8 µM
GI50 [16]: 7.36 µM
TGI [16]: 23.8 µM
CC50 [16, 28]: 65.5 µM
GI50 [17]: 14.5 µM
TGI [17]: 29.7 µM
CC50 [17, 28]: 60.8 µM
GI50 [18]: 21.4 µM
TGI [18]: 43.9 µM
CC50 [18, 28]: 90.1 µM
GI50 [19]: 13.4 µM
TGI [19]: 30.9 µM
CC50 [19, 28]: 71.1 µM
GI50 [20]: 8.7 µM
TGI [20]: 22.1 µM
CC50 [20, 28]: 51.8 µM
GI50 [21]: 4.51 µM
LC50 (concentration giving 50% net cell death) [21]: 46 µM
TGI [21]: 17.2 µM
GI50 [22]: 22.6 µM
TGI [22]: 60.5 µM
CC50 [22, 28]: > 100 µM
GI50 [23]: 3.37 µM
TGI [23]: 13.7 µM
CC50 [23, 28]: 39.6 µM
GI50 [24]: 4.59 µM
TGI [24]: 17.8 µM
CC50 [24, 28]: 51.9 µM
GI50 [25]: 13.9 µM
TGI [25]: 27.3 µM
CC50 [25, 28]: 53.6 µM
GI50 [26]: 19.4 µM
TGI [26]: 46 µM
CC50 [26, 28]: > 100 µM
GI50 [27]: 6.52 µM
TGI [27]: 19.8 µM
CC50 [27, 28]: 46.4 µM
